Experimental findings from ChEMBL document CHEMBL4334435, “A focused structure-activity relationship study of psoralen-based immunoproteasome inhibitors” (Medchemcomm, 2019) are described below.

Calls of active or inactive are those of the source. No cut-off for these calls is given here.

As a reminder, the IC50 is the concentration at which inhibition is half-maximal.

Data set [1] deals with PBMC. The data set can be described thus: Inhibition of LPS-induced TNFalpha production in human PBMC at 50 nM preincubated for 1 hr followed by LPS addition and measured after 24 hrs by cytometric bead array-based FACS analysis. It is filed as functional, cell-based. In general terms: Flow cytometry measures light scatter and fluorescence of single cells or particles in a stream.

Data set [2] has as its system PBMC. The data set can be described thus: Inhibition of LPS-induced IL-8 production in human PBMC at 50 nM preincubated for 1 hr followed by LPS addition and measured after 24 hrs by cytometric bead array-based FACS analysis. The data set is classed as functional, cell-based.
The subject of data set [3] is PBMC. Description: Inhibition of LPS-induced IL-6 secretion in human PBMC at 50 nM preincubated for 1 hr followed by LPS addition and measured after 24 hrs by cytometric bead array-based FACS analysis. The data set is classed as functional, cell-based.
In data set [4] the target is T1, Proteasome subunit beta type-8 (Homo sapiens) (UniProt P28062).
T1 sequence (whole entry): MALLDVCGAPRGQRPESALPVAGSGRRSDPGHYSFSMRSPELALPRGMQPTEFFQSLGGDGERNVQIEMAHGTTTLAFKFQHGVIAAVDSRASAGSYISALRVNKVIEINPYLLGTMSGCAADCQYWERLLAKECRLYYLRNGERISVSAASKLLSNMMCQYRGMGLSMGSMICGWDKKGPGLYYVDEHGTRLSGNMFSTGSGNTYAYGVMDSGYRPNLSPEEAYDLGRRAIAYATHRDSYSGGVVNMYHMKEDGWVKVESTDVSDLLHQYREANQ
Description: Reversible inhibition of human immunoproteasome beta 5i subunit assessed as recovery of enzyme activity at 45 nM using Suc-LLVY-AMC as substrate preincubated for 30 mins followed by 100-fold diluted substrate addition by rapid dilution assay relative to control. More on the design: scale not given: the % may be the effect or the level left.

Data set [5] has as its system PBMC. Description: Inhibition of LPS-induced IL-12p70 production in human PBMC at 50 nM preincubated for 1 hr followed by LPS addition and measured after 24 hrs by cytometric bead array-based FACS analysis. The data set is classed as functional, cell-based.
Data set [6] concerns PBMC. The data set can be described thus: Inhibition of LPS-induced IL-10 secretion in human PBMC at 50 nM preincubated for 1 hr followed by LPS addition and measured after 24 hrs by cytometric bead array-based FACS analysis. The data set is classed as functional, cell-based.
Data set [7] relates to PBMC. The data set can be described thus: Inhibition of LPS-induced IL-1beta production in human PBMC at 50 nM preincubated for 1 hr followed by LPS addition and measured after 24 hrs by cytometric bead array-based FACS analysis. The data set is classed as functional, cell-based.
The species entered for the next data set is Homo sapiens. The data set can be described thus: Selectivity ratio of IC50 for human constitutive proteasome beta 5 subunit to IC50 for human immunoproteasome beta 5i subunit.
Data set [8] has as its target T2, Proteasome subunit beta type-8 (Homo sapiens, UniProt P28062).
T2 sequence (P28062 whole entry): T1 sequence (whole entry)
The data set can be described thus: Inhibition of human immunoproteasome beta 5i subunit using Suc-LLVY-AMC as substrate preincubated for 30 mins followed by substrate addition and measured for 120 mins by fluorescence based assay.

Data set [9] concerns the target T3, Proteasome subunit beta type-10 (Homo sapiens, UniProt P40306).
T3 sequence (P40306 whole entry): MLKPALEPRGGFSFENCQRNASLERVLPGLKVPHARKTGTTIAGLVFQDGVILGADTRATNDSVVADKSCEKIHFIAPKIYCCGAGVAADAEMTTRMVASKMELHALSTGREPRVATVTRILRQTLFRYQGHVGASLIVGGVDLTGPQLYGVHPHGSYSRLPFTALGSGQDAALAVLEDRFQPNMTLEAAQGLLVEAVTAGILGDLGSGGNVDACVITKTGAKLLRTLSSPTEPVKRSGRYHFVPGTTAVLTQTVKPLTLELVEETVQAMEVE
Description: Inhibition of human immunoproteasome beta 2i subunit using Boc-LRR-AMC as substrate preincubated for 30 mins followed by substrate addition measured for 120 mins by fluorescence based assay.

Data set [10] has as its target T4, Proteasome subunit beta type-9 (Homo sapiens, UniProt P28065).
T4 sequence (P28065 whole entry): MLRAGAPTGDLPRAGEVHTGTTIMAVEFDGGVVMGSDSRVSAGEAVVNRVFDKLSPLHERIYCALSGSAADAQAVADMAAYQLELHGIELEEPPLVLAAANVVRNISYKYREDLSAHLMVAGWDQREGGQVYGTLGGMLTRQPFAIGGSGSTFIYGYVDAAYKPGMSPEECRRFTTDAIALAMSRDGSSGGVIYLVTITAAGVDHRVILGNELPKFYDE
The data set can be described thus: Inhibition of human immunoproteasome beta 1i subunit using Ac-PAL-AMC as substrate preincubated for 30 mins followed by substrate addition measured for 120 mins by fluorescence based assay.

The test system of data set [11] is PBMC. The data set can be described thus: Inhibition of LPS-induced IL-10 secretion in human PBMC at 10 uM preincubated for 1 hr followed by LPS addition and measured after 24 hrs by cytometric bead array-based FACS analysis. The data set is classed as functional, cell-based.
Data set [12] relates to PBMC. Description: Inhibition of LPS-induced TNFalpha production in human PBMC at 10 uM preincubated for 1 hr followed by LPS addition and measured after 24 hrs by cytometric bead array-based FACS analysis. The data set is classed as functional, cell-based.
Data set [13] deals with T5, Proteasome subunit beta type-10 (Homo sapiens) (UniProt P40306).
T5 sequence (whole entry): T3 sequence (P40306 whole entry)
Description: Inhibition of human immunoproteasome beta 2i subunit at 10 uM using Boc-LRR-AMC as substrate preincubated for 30 mins followed by substrate addition measured for 120 mins by fluorescence based assay. The essentials: (§1)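 Purified human immunoproteasome or constitutive proteasome subunit activities measured with fluorogenic substrates in presence of 10 μM compound; reported as residual activity.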

For data set [14], the system named is PBMC. Description: Inhibition of LPS-induced IL-6 secretion in human PBMC at 10 uM preincubated for 1 hr followed by LPS addition and measured after 24 hrs by cytometric bead array-based FACS analysis. It is filed as functional, cell-based.
The target of data set [15] is T1, Proteasome subunit beta type-8 (Homo sapiens). Description: Irreversible inhibition of human immunoproteasome beta 5i subunit assessed as recovery of enzyme activity at 1060 nM using Suc-LLVY-AMC as substrate preincubated for 30 mins followed by 100-fold diluted substrate addition by rapid dilution assay relative to control. Also on record: scale not given: the % may be the effect or the level left.

Data set [16] has the same target. Description: Inhibition of 26S immunoproteasome beta 5 chymotrypsin-like activity in human HeLa intact cells using […] as substrate after 2 hrs by luciferase based assay. It is filed as cell-based.
Data set [17] concerns the target T6, Proteasome Macropain subunit MB1 (Homo sapiens, UniProt P28074).
T6 sequence (P28074 whole entry): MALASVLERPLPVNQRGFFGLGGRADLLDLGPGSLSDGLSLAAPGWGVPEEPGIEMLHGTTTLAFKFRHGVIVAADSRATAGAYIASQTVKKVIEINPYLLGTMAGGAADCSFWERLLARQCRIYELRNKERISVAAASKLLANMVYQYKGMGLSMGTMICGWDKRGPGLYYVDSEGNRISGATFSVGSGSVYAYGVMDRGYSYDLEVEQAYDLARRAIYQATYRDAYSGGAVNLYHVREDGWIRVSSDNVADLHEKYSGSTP
Description: Inhibition of human constitutive proteasome beta 5 subunit at 10 uM using Suc-LLVY-AMC as substrate preincubated for 30 mins followed by substrate addition measured for 120 mins by fluorescence based assay. Particulars: 2 h. The method in brief:
as §1

Data set [18] addresses T1, Proteasome subunit beta type-8 (Homo sapiens). The data set can be described thus: Time-dependent inhibition of human immunoproteasome beta 5i subunit assessed as increase in IC50 value using Suc-LLVY-AMC as substrate co-incubated with substrate without preincubation by fluorescence based analysis relative to 30 mins preincubated compound-treated control. The essentials:
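IC50 against immunoproteasome beta5i (Suc-LLVY-AMC) determined without pre-incubating compound with enzyme before substrate addition, compared against pre-incubated assay.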

For data set [19], the system named is PBMC. Description: Inhibition of LPS-induced IL-1beta production in human PBMC at 10 uM preincubated for 1 hr followed by LPS addition and measured after 24 hrs by cytometric bead array-based FACS analysis. The data set is classed as functional, cell-based.
For data set [20], the target named is T6, Proteasome Macropain subunit MB1. The data set can be described thus: Inhibition of human constitutive proteasome beta 5 subunit using Suc-LLVY-AMC as substrate preincubated for 30 mins followed by substrate addition measured for 120 mins by fluorescence based assay.
Data set [21] addresses T1, Proteasome subunit beta type-8 (Homo sapiens). Description: Inhibition of 26S immunoproteasome beta 5 chymotrypsin-like activity in human THP-1 intact cells using […] as substrate after 2 hrs by luciferase based assay. The data set is classed as cell-based.
Data set [22] deals with T2, Proteasome subunit beta type-8. Description: Inhibition of 20S immunoproteasome beta 5 chymotrypsin-like activity in human THP-1 cell lysates using Suc-LLVY-AMC as substrate preincubated for 30 mins followed by substrate addition and measured for 90 mins by fluorescence based assay. The data set is classed as subcellular, Lysate. The method in brief:
(§2)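 Compounds incubated with cell lysates (HeLa: predominantly constitutive proteasome; THP-1: high immunoproteasome) and beta5 activity read with fluorogenic Suc-LLVY-AMC; IC50 determined.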

For data set [23], the system named is PBMC. The data set can be described thus: Inhibition of LPS-induced IL-12p70 production in human PBMC at 10 uM preincubated for 1 hr followed by LPS addition and measured after 24 hrs by cytometric bead array-based FACS analysis. It is filed as functional, cell-based.
In data set [24] the target is T1, Proteasome subunit beta type-8 (Homo sapiens). The data set can be described thus: Inhibition of 20S immunoproteasome beta 5 chymotrypsin-like activity in human HeLa cell lysates using Suc-LLVY-AMC as substrate preincubated for 30 mins followed by substrate addition and measured for 90 mins by fluorescence based assay. It is filed as subcellular. Conditions: Lysate. The method in brief: as §2

In data set [25] the test system is PBMC. The data set can be described thus: Inhibition of LPS-induced IL-8 production in human PBMC at 10 uM preincubated for 1 hr followed by LPS addition and measured after 24 hrs by cytometric bead array-based FACS analysis. The data set is classed as functional, cell-based.
The target of data set [26] is T7, Proteasome subunit beta type-9 (Homo sapiens) (UniProt P28065).
T7 sequence (whole entry): T4 sequence (P28065 whole entry)
Description: Inhibition of human immunoproteasome beta 1i subunit at 10 uM using Ac-PAL-AMC as substrate preincubated for 30 mins followed by substrate addition measured for 120 mins by fluorescence based assay. The method in brief: as §1

Turning to `CC(C)(C)ONC(=O)C[C@H](NC(=O)CCc1ccccc1)C(=O)N[C@@H](Cc1ccc(F)cc1)C(=O)NCc1cccc2ccccc12`, the inhibition entry in the data set with PBMC [1], with PBMC [2], in the data set on PBMC [5] and in the data set on PBMC [7] was “inactive” throughout. The inhibition result with PBMC [3] and in the data set on PBMC [6] was “Active” each time. In addition, in [4], the Activity worked out at 100%.

With `Cc1c(-c2nsc(=O)o2)c(=O)oc2cc3occ(-c4ccccc4)c3cc12`, the Ratio IC50 in the data set filed under Homo sapiens was 80. The same compound yielded an IC50 in [8] of 13 nM.

For `Cc1c(-c2nsc(=O)o2)c(=O)oc2cc3occ(C4CCCCC4)c3cc12`, the half-inhibitory concentration (IC50) result in [9] is “Nd(Insoluble)”; in data set [10] it was “Nd(Insoluble)”; in [20], “Nd(Insoluble)”; in [22], 1010 nM; in data set [8], 106 nM. In addition, the inhibition result (in the data set with PBMC [11]; in the data set with PBMC [14]; in data set [18]; in [24]) was “Active” throughout. The inhibition result (in the data set on PBMC [12]; in data set [13]; in data set [16]; in the data set with PBMC [19]; in [21]; in the data set with PBMC [23]) was “inactive” in each case. Moreover, the inhibition result (in the data set with PBMC [25]; in [26]) was “inactive” each time. For the same compound, the Activity in data set [15] came out at 22%. In addition, in data set [17], the “inhibition (INH)” value is reported as “Not Active”.
